From ChEMBL document CHEMBL4619796, “Discovery of 3-Quinazolin-4(3H)-on-3-yl-2,N-dimethylpropanamides as Orally Active and Selective PI3Kα Inhibitors” (ACS Med Chem Lett, 2020) come the findings set out here.

The nature of series [1]: Cmax in BALB/c mouse at 10 mg/kg, po by HPLC analysis. The class given is ADME, organism-based. The arrangement: dose 10 mg/kg, route oral. Conditions: in vivo.
The nature of series [2]: Dose normalized AUC (0 to last) in Sprague-Dawley rat at 3 mg/kg, po by HPLC analysis. The class given is ADME, organism-based. Conditions: in vivo.
Series [3] can be described thus: Volume of distribution in BALB/c mouse at 1 mg/kg, iv by HPLC analysis. Conditions: in vivo.
Series [4] concerns Mus musculus. Briefly: In vivo inhibition of PI3K in po dosed BALB/c nude mouse xenografted with PI3KCA mutant human BT474 cells assessed as reduction in AKT phosphorylation administered once daily measured after 1 to 4 hrs by Western blot analysis. The class given is functional, organism-based. Conditions: BT-474. The method, boiled down:
(§1)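 Mice bearing BT-474 subcutaneous xenografts were dosed orally in vehicle 0.5% MC + 0.2% Tween 80. Tumor Akt phosphorylation was assessed for time and dose dependence.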
(Xenograft models place foreign cells or tissue in a host animal.)

A short description of series [5]: Half life in BALB/c mouse at 1 mg/kg, iv by HPLC analysis. Conditions: in vivo.
A short description of series [6]: Metabolic stability in Beagle dog liver microsomes assessed as parent compound remaining at 10 uM preincubated for 10 mins in water bath followed by NADPH addition and measured after 60 mins by LC-MS/MS analysis. The format is ADME, Canis lupus familiaris, Microsome. The note with it: read-out: Stability. (Liver microsomes are vesicles of endoplasmic reticulum, rich in cytochrome P450 enzymes.)

For series [7], the system named is BT-474. As to the kind of experiment: Antitumor activity against PI3KCA mutant human BT474 cells xenografted in BALB/c nude mouse assessed as tumor growth inhibition at 30 mg/kg, po administered once daily and measured after 30 days by caliper method relative to control. The class given is functional. The note with it: BT-474, po, 720 h, read-out: TGI.
Series [8] has as its system Mus musculus. As to the kind of experiment: In vivo inhibition of PI3K in BALB/c nude mouse xenografted with PI3KCA mutant human BT474 cells assessed as reduction in AKT phosphorylation at 15 to 40 mg/kg, po administered once daily by Western blot analysis. Conditions: BT-474, TDE = time-dependent effect. The class given is functional, organism-based. Put shortly: as §1

Series [9] is described as follows: Half life in Sprague-Dawley rat at 1 mg/kg, iv by HPLC analysis. The class given is ADME, organism-based. Conditions: in vivo.
Series [10] is described as follows: Metabolic stability in CD-1 mouse liver microsomes assessed as parent compound remaining at 10 uM preincubated for 10 mins in water bath followed by NADPH addition and measured after 60 mins by LC-MS/MS analysis. Conditions: read-out: Stability. The class given is ADME, Microsome.
The nature of series [11]: Metabolic stability in Sprague-Dawley rat liver microsomes assessed as parent compound remaining at 10 uM preincubated for 10 mins in water bath followed by NADPH addition and measured after 60 mins by LC-MS/MS analysis. The class given is ADME, Microsome. Conditions: read-out: Stability.
The nature of series [12]: Inhibition of PI3K in human MCF7 cells assessed as reduction in AKT phosphorylation at residue S473 incubated for 2 hrs followed by insulin addition by ELISA. The class given is cell-based. The note with it: MCF7, 2 h. In general terms: In an ELISA, binding on a coated surface is turned into a signal by an enzyme label.
Series [13] can be described thus: Oral bioavailability in Sprague-Dawley rat at 3 mg/kg by HPLC analysis. The format is ADME, organism-based. Conditions: in vivo.
Series [14] in a line: Metabolic stability in human liver microsomes assessed as parent compound remaining at 10 uM preincubated for 10 mins in water bath followed by NADPH addition and measured after 60 mins by LC-MS/MS analysis. The class given is ADME, Microsome. Conditions: read-out: Stability.
Series [15] can be described thus: Oral bioavailability in BALB/c mouse at 10 mg/kg by HPLC analysis. Conditions: in vivo. The format is ADME, organism-based.
Series [16] is described as follows: Clearance in BALB/c mouse at 1 mg/kg, […] by HPLC analysis. The class given is ADME, organism-based. The note with it: in vivo.
A short description of series [17]: Metabolic stability in cynomolgus monkey liver microsomes assessed as parent compound remaining at 10 uM preincubated for 10 mins in water bath followed by NADPH addition and measured after 60 mins by LC-MS/MS analysis. The format is ADME, Macaca fascicularis, Microsome. Conditions: read-out: Stability.
Series [18] is described as follows: Protein binding in CD-1 mouse plasma measured after 4 hrs by LC-MS/MS analysis. The class given is ADME, cell-free. The note with it: read-out: PPB (converted).
Series [19] can be described thus: Clearance in CD-1 mouse cryopreserved hepatocytes incubated for 10 mins under shaking condition by LC-MS/MS analysis. The note with it: read-out: CLH. The class given is ADME, cell-based, Hepatocyte.
In series [20] the target is T1, Phosphatidylinositol 4,5-bisphosphate 3-kinase catalytic subunit alpha isoform (Homo sapiens, UniProt P42336). As to the kind of experiment: Inhibition of PI3Kalpha in human BT474 cells expressing P3KCA mutant assessed as reduction in AKT phosphorylation at residue S473 incubated for 2 hrs followed by insulin addition by ELISA. The format is cell-based. Conditions: bt-474. Put shortly:
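Akt phosphorylation was measured in the PIK3CA mutant human breast ductal carcinoma BT-474 cell line, used as a PI3Kα-sensitive cellular readout. IC50 determined.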
Target sequence in this assay (P42336 whole entry, looked up, canonical isoform): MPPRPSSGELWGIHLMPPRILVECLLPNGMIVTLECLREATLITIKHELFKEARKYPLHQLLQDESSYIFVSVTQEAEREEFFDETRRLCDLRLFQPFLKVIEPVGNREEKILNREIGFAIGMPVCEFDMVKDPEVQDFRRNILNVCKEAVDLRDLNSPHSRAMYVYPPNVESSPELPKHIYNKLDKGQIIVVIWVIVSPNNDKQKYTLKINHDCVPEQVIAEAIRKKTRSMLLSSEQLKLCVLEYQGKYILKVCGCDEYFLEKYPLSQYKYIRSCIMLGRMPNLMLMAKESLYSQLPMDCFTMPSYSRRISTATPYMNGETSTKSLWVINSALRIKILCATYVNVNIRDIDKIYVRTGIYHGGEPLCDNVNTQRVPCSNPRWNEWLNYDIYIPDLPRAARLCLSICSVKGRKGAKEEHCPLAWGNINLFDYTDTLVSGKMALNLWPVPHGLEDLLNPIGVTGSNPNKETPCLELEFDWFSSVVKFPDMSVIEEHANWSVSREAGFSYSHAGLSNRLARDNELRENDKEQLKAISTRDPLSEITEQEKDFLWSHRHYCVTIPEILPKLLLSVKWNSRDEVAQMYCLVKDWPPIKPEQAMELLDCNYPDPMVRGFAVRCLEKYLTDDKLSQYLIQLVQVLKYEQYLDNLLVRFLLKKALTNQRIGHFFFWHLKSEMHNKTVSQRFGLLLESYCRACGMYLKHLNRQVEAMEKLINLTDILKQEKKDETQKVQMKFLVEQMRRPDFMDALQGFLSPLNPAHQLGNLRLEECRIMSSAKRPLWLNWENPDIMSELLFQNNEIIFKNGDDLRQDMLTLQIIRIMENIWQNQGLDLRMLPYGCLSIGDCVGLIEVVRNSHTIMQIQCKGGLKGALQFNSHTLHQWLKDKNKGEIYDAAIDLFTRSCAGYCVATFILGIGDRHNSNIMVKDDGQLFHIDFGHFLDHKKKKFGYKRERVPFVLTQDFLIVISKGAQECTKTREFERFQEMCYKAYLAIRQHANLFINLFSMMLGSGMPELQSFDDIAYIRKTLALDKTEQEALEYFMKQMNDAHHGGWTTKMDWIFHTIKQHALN

Series [21] has as its target T1, Phosphatidylinositol 4,5-bisphosphate 3-kinase catalytic subunit alpha isoform. As to the kind of experiment: Inhibition of PI3Kalpha (unknown origin) using PIP2:3PS peptide as substrate preincubated for 15 mins followed by ATP addition at Km concentration and further incubated for 150 mins by ADP-Glo assay.
Target sequence in this assay (P42336 whole entry, canonical isoform): as the sequence (P42336 whole entry, looked up, canonical isoform) above
Series [22] in a line: Dose normalized AUC (0 to last) in BALB/c mouse at 10 mg/kg, po by HPLC analysis. The note with it: in vivo. The class given is ADME, organism-based.
The target in series [23] is T2, Phosphatidylinositol 4,5-bisphosphate 3-kinase catalytic subunit delta isoform (Homo sapiens, UniProt O00329).
T2 sequence (O00329 whole entry): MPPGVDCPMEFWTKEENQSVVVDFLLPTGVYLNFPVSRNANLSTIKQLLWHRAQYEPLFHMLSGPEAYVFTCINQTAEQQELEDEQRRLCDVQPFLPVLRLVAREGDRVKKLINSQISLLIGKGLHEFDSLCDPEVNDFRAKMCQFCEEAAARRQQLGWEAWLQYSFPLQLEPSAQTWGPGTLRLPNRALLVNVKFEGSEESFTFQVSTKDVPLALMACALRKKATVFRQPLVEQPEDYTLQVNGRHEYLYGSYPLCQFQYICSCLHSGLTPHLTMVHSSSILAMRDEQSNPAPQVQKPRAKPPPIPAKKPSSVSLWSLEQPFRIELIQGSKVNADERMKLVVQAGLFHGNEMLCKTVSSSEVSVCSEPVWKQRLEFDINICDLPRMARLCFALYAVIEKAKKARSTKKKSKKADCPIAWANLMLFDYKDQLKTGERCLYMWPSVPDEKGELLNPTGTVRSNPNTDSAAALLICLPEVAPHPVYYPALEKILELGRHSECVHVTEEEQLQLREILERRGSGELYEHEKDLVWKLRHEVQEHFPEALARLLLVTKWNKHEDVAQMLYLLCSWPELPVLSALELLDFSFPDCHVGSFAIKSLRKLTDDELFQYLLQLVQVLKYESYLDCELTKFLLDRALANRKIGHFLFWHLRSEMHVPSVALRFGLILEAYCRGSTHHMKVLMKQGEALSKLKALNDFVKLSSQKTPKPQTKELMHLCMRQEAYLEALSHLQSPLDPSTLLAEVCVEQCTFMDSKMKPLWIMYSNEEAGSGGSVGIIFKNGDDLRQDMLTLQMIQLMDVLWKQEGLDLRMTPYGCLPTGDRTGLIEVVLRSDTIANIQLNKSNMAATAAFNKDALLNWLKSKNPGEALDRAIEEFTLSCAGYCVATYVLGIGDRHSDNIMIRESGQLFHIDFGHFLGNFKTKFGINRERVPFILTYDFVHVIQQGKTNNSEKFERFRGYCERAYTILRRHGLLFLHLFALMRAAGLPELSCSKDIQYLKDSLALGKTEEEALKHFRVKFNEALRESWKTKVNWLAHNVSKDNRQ
As to the kind of experiment: Inhibition of PI3Kdelta in human Jeko1 cells assessed as reduction in AKT phosphorylation at residue S473 measured after 2 hrs by sandwich ELISA.

In [1], `CNC(=O)[C@H](C)Cn1cnc2ccc(-c3cnc(OC)c(NS(=O)(=O)c4ccc(F)cc4Cl)c3)cc2c1=O` gave a Cmax of 37 µM. Also, the AUClast/dose in series [2] worked out at 2711 nM·h; in [22] it was 3090 nM·h. Further, the Vd in series [3] turned out to be 0.179 L/kg. The inhibition entry is “Dose-dependent effect” in series [4] and “Tde” in series [8]. For the same compound, the values for the half-life in [5] and in series [9] were 0.966 h and 1.22 h, respectively. The remaining at 1 h, 10 µM in series [6] turned out to be 53.9%; in series [10], 32.7%; in series [11], 32%; in series [14] it was 44.6%; in [17], 13.7%. Further, the inhibition in vivo at 30 mg/kg in series [7] worked out at 86%. Also, the IC50 in series [12] is 32.9 nM; in series [20], 12.1 nM; in [21] it was 1.8 nM; in [23] it was 183 nM. Further, the bioavailability is 46.9% in series [13] and 59.4% in series [15]. For the same compound, the CL/F in series [16] worked out at 4.2 mL/min/kg. In series [18], the fraction unbound at 4 h was 0.014. The CLint scaled in [19] was determined as 642 mL/min/kg.

By Cmax is commonly meant the peak of the concentration-time curve. The term Vd denotes the apparent volume that relates the amount in the body to the concentration in plasma or blood. Broadly, the half-life is how long it takes for the measured level to halve. One may read the IC50 as the concentration that gives 50% inhibition. By bioavailability is commonly meant dose-corrected exposure relative to a reference, in per cent. As usually defined, the CL/F is the apparent clearance, not corrected for the fraction that reaches the circulation.
